One block for each compound: values may come before it.
Legend:
[1] = test system: Mus musculus; assay: (§1) Compound was evaluated for the in vivo antitumor activity against P388 leukemia cells after injecting the compound intraperitoneally at a dose of 5 mg/kg in mice; assay type: functional; conditions: route intraperitoneal
Method in brief: (§2)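 BDF1 male mice, eight per group, implanted ip with 10⁶ P388 leukemia cells. Drug given ip in 0.5 mL saline. Schedules varied between groups; the 100 mg/kg/day regimen was dosed qd 1-9.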

[2] = test system: Mus musculus; assay: Compound was evaluated for the in vivo antitumor activity against p388 leukemia cells after injecting the compound intraperitoneally at a dose of 5 mg/kg in mice; assay type: functional; conditions: route intraperitoneal; method in brief: as §2
[3] = test system: Mus musculus; assay: Compound was evaluated for the in vivo antitumor activity against P388 leukemia cells after injecting the compound intraperitoneally at a dose of 1 mg/kg in mice; assay type: functional; conditions: route intraperitoneal; method in brief: as §2
[4] = test system: Mus musculus; assay: Compound was evaluated for the in vivo antitumor activity against P388 leukemia cells after injecting the compound intraperitoneally at a dose of 2 mg/kg in mice (treatment schedule 1-9 days); assay type: functional; conditions: route intraperitoneal; method in brief: as §2
[5] = test system: Mus musculus; assay: as §1; assay type: functional; conditions: route intraperitoneal; method in brief: as §2; remark: listed apart in the source
[6] = test system: Mus musculus; assay: Compound was evaluated for the in vivo antitumor activity against P388 leukemia cells after injecting the compound intraperitoneally at a dose of 50 mg/kg in mice; assay type: functional; conditions: route intraperitoneal; method in brief: as §2
[7] = test system: Mus musculus; assay: Compound was evaluated for the in vivo antitumor activity against p388 leukemia cells after injecting the compound intraperitoneally at a dose of 2 mg/kg in mice; assay type: functional; conditions: route intraperitoneal; method in brief: as §2
[8] = species: Mus musculus; assay: Effective dose by 50% was evaluated; assay type: functional
Method in brief: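 P388 mouse lymphoid leukemia cells were grown in culture in the presence of the compound, and the concentration giving 50% effect on growth was taken as the ED₅₀.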

[9] = molecular target: Adenosine deaminase (Bos taurus) (UniProt P56658); assay: Compound was evaluated for competitive inhibition of adenosine deaminase and expressed as Ki
Chain of Adenosine deaminase (Bos taurus) (P56658 whole entry, looked up): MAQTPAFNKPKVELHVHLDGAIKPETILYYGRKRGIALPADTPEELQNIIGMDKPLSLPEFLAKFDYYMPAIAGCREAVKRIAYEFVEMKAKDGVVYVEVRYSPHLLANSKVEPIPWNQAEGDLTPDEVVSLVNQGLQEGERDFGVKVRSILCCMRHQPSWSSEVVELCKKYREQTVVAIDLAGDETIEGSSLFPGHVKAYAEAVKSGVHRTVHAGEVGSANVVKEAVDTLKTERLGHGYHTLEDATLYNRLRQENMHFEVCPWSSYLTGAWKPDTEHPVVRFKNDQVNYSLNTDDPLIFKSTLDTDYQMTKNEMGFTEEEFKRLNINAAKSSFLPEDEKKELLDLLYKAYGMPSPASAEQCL

SMILES: Nc1ncnc2c1nnn2C1CC(CO)C(O)C1O (configuration not stated)
Survival time [1]: 18.4 days | T/C [2]: 173% | Survival time [3]: 13.9 days | T/C [3]: 128% | Survival time [4]: 16.1 days | Survival time [5]: 17.9 days | T/C [5]: 175% | Survival time [6]: 19.5 days | T/C [6]: 226% | T/C [7]: 149%

Ki [9]: 9.9 µM
SMILES: Nc1ncnc2c1ncn2[C@@H]1C[C@H](CO)[C@@H](O)[C@H]1O [ARISTEROMYCIN]
ED50 [8]: 67 µM
